This is a sample that favours compounds with a hit; in the whole collection about 4.1% have one here.
MC4R antagonist = MC4R antagonists of cAMP signaling, primary screen, cell-based, TR-FRET, antagonist arm of biased-ligand search | 360,000 tested, 0.48% active | inhibition, % at 6.5 µM | MC4R-expressing cells, MTII-stimulated cAMP, LANCE TR-FRET | AID 540295, 2011 | Melanocortin receptor 4 (Homo sapiens), P32245;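 active means inhibition above its plate's cutoff, the mean of tested wells on that plate plus 3 SD, cut at about 29% in these data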
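Material – human MC4R-expressing U2OS cells · Repeats – no replicates · Detection – TR-FRET with Eu-cAMP and labeled anti-cAMP, 671 nm · Times – compound 30 min, challenge 1 h, detection 1 h · Compound – single nominal compound dose of 6.5 µM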
MC4R barr agon = MC4R agonists recruiting beta-arrestin, primary screen, cell-based, luminescence, agonist arm of biased-ligand search. Melanocortin receptor 4 (Homo sapiens), P32245. U2OS MC4R beta-arrestin complementation; percent of melanotan II response, DMSO zero. activation, % at 8.9 µM. 360,000 tested, 0.98% active. AID 540308, 2011;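 active means activation above a per-plate cutoff, the mean activation of sample wells on that plate plus 3 SD, cut at about 8% in these data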
SMARCA2 activ = SMARCA2 (BRM) function activators, primary screen, cell-based, luminescence, high throughput | MG213 cells, MMTV-luciferase reporter, dexamethasone, overnight | activation, % at 9.1 µM | 370,000 tested, 1% active; in the data active means activation above about 7.8%
ATG4B inhibitor = ATG4B protease inhibitors, primary screen, biochemical, fluorescence, uHTS; inhibition, % at 8.33 µM; 340,000 tested, 0.51% active; Cysteine protease ATG4B (Homo sapiens), Q9Y4P1; ATG4B cleavage of LC3-PLA2, NBD-HPC fluorescence, 1 h; in the data active means inhibition above about 40%
Target sequence (Q9Y4P1 whole entry, looked up): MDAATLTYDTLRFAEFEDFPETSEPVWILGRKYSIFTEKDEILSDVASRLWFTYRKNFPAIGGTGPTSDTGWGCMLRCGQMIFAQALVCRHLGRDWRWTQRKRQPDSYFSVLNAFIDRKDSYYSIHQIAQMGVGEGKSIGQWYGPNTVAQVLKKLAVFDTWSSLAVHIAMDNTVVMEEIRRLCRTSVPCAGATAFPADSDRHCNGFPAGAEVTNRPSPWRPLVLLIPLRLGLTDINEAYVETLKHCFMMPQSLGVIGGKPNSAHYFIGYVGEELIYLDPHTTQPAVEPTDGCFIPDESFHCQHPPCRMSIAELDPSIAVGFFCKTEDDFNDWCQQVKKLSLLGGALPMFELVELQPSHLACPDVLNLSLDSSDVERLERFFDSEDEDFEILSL
MPTP inh = mitochondrial permeability transition pore inhibitors, primary screen, biochemical, isolated mouse mitochondria, absorbance; Ca2+ swelling absorbance, 30 min; inhibition, % at 10 µM; 360,000 tested, 1.4% active;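 active means inhibition of 50% or more, scaled per plate between neutral and stimulator controls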
U2OS cAMP counter = nonselective cAMP signaling inhibitors, parental cells, counter-screen for MC4R biased antagonist project, cell-based, TR-FRET, U2OS, forskolin, triplicate; shares compounds with MC4R antagonist; 1,600 tested, 26% active; inhibition, % at 6.5 µM; LANCE TR-FRET; AID 602193, 2012;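 active means mean inhibition over triplicates above the low-control well mean plus 3 SD, set per campaign, cut at about 13% in these data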;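 further: signal is single emission at 671 nm which falls as cellular cAMP rises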
MC4R cAMP antag = MC4R cAMP antagonists, retest, confirmation, cell-based, TR-FRET; AID 602195, 2012; 1,600 tested, 27% active; inhibition, % at 6.5 µM; MC4R-expressing cells, MTII-stimulated cAMP; shares compounds with MC4R antagonist; in the data active means inhibition above about 29%
MC4R barr conf = MC4R beta-arrestin agonists, retest, confirmation, cell-based, luminescence, U2OS; 2,400 tested, 31% active; shares compounds with MC4R barr agon; U2OS MC4R beta-arrestin recruitment; scaled DMSO 0%, Melanotan II 100%; activation, % at 8.9 µM;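 active means mean activation across replicates above the hit cutoff set in the earlier primary screen, cut at about 8% in these data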
MOR-DOR barr ag = agonists of MOR-DOR heterodimerization, counter-screen for MC4R biased agonist project, cell-based, luminescence; shares compounds with MC4R barr agon; U2OS PathHunter beta-arrestin, beta-gal luminescence; percent of deltorphin B response, DMSO zero; activation, % at 9.2 µM; 2,400 tested, 5.8% active; AID 602194, 2012;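 active means mean activation across replicates exceeds the hit threshold derived in the earlier primary screen, cut at about 18% in these data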
Numbers stand for hits; . = inactive; / = not tested or not shown.

SMILES | MC4R antagonist | MC4R barr agon | SMARCA2 activ | ATG4B inhibitor | MPTP inh | U2OS cAMP counter | MC4R cAMP antag | others
Cc1coc2cc3oc(=O)c(CC(=O)N(C)CC(=O)O)c(C)c3cc12 | 29.3 | . | . | . | . | 18.5 | .
Nc1nc2ncc(C(=O)c3cc(Cl)cc(Cl)c3O)cc2s1 | . | . | . | . | . | / | /
COc1ccc2cc3cc(C(=O)NCCc4ccc(OC)c(OC)c4)oc3nc2c1 | . | . | . | . | . | / | /
COc1ccc(OC)c2c1C(=O)c1ccccc1C2=O | / | / | . | . | / | / | /
O=C(OC12CCCN(C1)/C(=C/c1ccccc1)C2)c1ccccc1 (stereo not given) | / | / | . | / | / | / | /
CCCCCCCCCCCCCCCC[N+](C)(C)Cc1ccc(F)cc1 | 42 | 16 | . | . | . | . | 32 | MC4R barr conf=31;MOR-DOR barr ag=.
Cc1nnc(-c2cccc(Br)c2)c2cn(-c3cccc(Br)c3)nc12 | 33 | 13 | . | . | . | . | 29 | MC4R barr conf=.;MOR-DOR barr ag=.
COc1ccc2oc(=O)c(-c3csc(Nc4cccc(O)c4)n3)cc2c1 | 30 | 13 | . | . | . | . | . | MC4R barr conf=28;MOR-DOR barr ag=.
COc1cccc(/C=N/NC(=O)c2ccoc2C)c1O | . | . | . | . | . | / | /
CCOC(=O)c1cnc(-n2[nH]c(C)cc2=O)[nH]c1=O | 29.8 | . | . | . | . | . | .
Cc1ccc(NC(=S)Nc2cccc(-c3n[nH]c(=S)o3)c2)cc1 | 36.6 | . | . | . | . | . | .
COc1ccc(CCNC(=O)Nc2ccc3c(c2)[C@]2(CC(=O)N(CC(C)C)C2c2ccccc2)C(=O)N3C)cc1OC (stereo not given in full) | / | / | . | / | / | / | /
CCOC(=O)c1c(-c2ccc(F)cc2)csc1NC(=O)CN1C(=O)NC2(CCCCC2C)C1=O (stereo not given) | 32.0 | . | . | . | . | . | .
CCOC(=O)N1CCN(C(=O)C[C@H]2C[C@@]3(C(=O)OC)C(=C[C@H](C(C)(C)C)O[C@@H]3C)N(Cc3ccco3)C2=O)CC1 | / | / | . | / | / | / | /
Cc1ccccc1CN1CCC(Oc2ccc(C(=O)N3CCCC3)cc2)CC1 | 28.7 | . | . | . | . | . | .
Cc1ccc(S(=O)(=O)N(CC(=O)NC2CCC(C)CC2)c2cc(C)cc(C)c2)cc1 (stereo not given) | / | / | . | / | / | / | /
CCC(=O)Nc1ccc(C(=O)Cn2ncc(Cl)c(Cl)c2=O)cc1 | 29 | . | . | . | . | 22 | .
CC(=O)OC[C@]12CC[C@H]3[C@@](C)(CC[C@H]4C(C)(C)CCC[C@]34C)[C@@H]1CC(C1=CC(=O)OC1O)O2 (stereo not given in full) | 52 | 91 | . | / | . | . | 35 | MC4R barr conf=26;MOR-DOR barr ag=82
CCCCCCCCCC[N+](C)(C)CC/C=C1/c2ccccc2Sc2ccc(Cl)cc21 | 41 | 17 | / | . | . | . | 40 | MC4R barr conf=18;MOR-DOR barr ag=26
O=C(CSc1ccc(Cl)cc1)Nc1ccccc1N1CCN(C(=O)c2ccc(Cl)cc2)CC1 | . | . | . | . | . | / | /
CCCCCCCCN1C(=O)[C@H](CC(=O)NCCc2ccccc2OC)C[C@@]2(C(=O)OC)CC(C)(C)CC=C12 | / | / | . | / | . | / | /
